Source: PMC10360211 (Science (New York, N.Y.), 2022)
“Also recorded” adds a separate entry of the source. Where two headings read alike, the source gives them in different places.

Key:
human α2AAR [1] = molecular target: T1, human α2AAR (Homo sapiens, UniProt P08913); test: ebBRET-based EMTA G protein and β-arrestin coupling panel; type: cell-based
T1 sequence (P08913 1-465): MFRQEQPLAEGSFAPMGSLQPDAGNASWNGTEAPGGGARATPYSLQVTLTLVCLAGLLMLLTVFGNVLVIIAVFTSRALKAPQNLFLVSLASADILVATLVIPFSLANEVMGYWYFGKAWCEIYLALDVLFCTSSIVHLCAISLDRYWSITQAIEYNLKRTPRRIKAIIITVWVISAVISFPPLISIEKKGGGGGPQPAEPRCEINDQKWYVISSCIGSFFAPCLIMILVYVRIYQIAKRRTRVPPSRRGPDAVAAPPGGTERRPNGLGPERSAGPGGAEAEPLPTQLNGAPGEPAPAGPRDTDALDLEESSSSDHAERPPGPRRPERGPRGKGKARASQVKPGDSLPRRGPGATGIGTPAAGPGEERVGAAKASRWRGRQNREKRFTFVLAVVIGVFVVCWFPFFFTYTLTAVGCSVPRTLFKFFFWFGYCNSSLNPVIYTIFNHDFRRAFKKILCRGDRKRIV
In short: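 ebBRET in HEK293SL cells transfected with premixed biosensor DNA plus α2AAR using PEI (3:1). DNA was 0.57 μg, or 1 μg total for G12/13, and cells were seeded at 3.5×10^4 cells/well for 48 h. Gα activation was read as translocation of RlucII-tagged effectors (p63-RhoGEF for Gq/11, Rap1-GAP for Gi/o, PDZ-RhoGEF for G12/13) to rGFP-CAAX. β-arrestin-1/2-RlucII was also read against rGFP-CAAX. Cells sat in Tyrode HEPES 1 h, then received increasing compound concentrations 10 min at 37°C, with 1 μM Prolume purple for the final 6 min.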

Pharmacokinetics in mice = type: in vivo; conditions: 10-mg/kg i.v. and 30-mg/kg p.o.
In short: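 C57BL/6 mice were dosed 10 mg/kg i.v. or 30 mg/kg p.o., with vehicle-dosed groups alongside. One analogue was formulated in 20% v/v HβCD in saline. Sparse sampling used three mice per time point (one for vehicle). Blood was drawn from the orbital sinus into K3EDTA under tribromoethanol (150 mg/kg i.p.), and plasma was spun at 4000 rpm, 10 min, 4°C. Brain was homogenised in ice-cold PBS. Samples were analysed by HPLC-MS/MS; values below LLOQ were set to zero.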

[2] = Metabolic stability in rat liver microsomes; type: in vitro ADME; conditions: male rat liver microsomes, 1 hour, 20 μM
In short: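 Pooled male Sprague Dawley rat liver microsomes (0.25 mg protein per tube) were incubated with test compound or a positive control (20 µM final). Buffer was 50 mM Tris, 5 mM MgCl2, pH 7.4. Incubation was at 37°C on a rotating carousel.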

mice [3] = test: Tail flick; type: in vivo; conditions: tail flick 50°C, s.c.
In short: (§1)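 WT and α2AAR D79N mice were habituated for 1 h in cylinders and tested 30 min after s.c. dosing. The tail was immersed in a 50°C water bath to measure heat sensitivity. The experimenter was blind to treatment.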

human α2AAR [4] = molecular target: T1, human α2AAR; test: Gαi BRET G protein activation assay; type: cell-based
In short: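 HEK293T cells were co-transfected with α2AAR, Gαi1-RLucII, Gβ1 and Gγ2-GFP10. After 48 h the medium was replaced with PBS and cells were stimulated with ligand for 10 min at 37°C. Coelenterazine 400a (2.5 µM final) was added 5 min before reading. BRET was taken as acceptor/donor emission (515/410 nm) and normalised to buffer (0%) and maximal norepinephrine (100%). There were 3–17 experiments, each in duplicate. Receptor surface expression was checked by anti-FLAG ELISA.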

α2AAR D79N mutant mice = test: Tail flick; type: in vivo; conditions: tail flick 50°C, versus WT
In short: as §1

mice [5] = test: Rotarod motor test; type: in vivo
In short: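 Mice were first trained three times for 5 min on an accelerating rotating rod before any compound. They were then tested 30 min after s.c. dosing, with the experimenter blind to treatment.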

[6] = system: spared nerve injury (SNI) mice; test: SNI model of neuropathic pain, mechanical; type: in vivo
In short: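 Spared nerve injury: under isoflurane, two of the three sciatic nerve branches were ligated and transected distally, leaving the sural nerve intact. Testing was done 7–14 days after injury. Atipamezole (2 mg/kg i.p.) was given 15 min before s.c. agonist, and testing followed 30 min after agonist. Hindpaw thresholds were measured with von Frey filaments by the up-down method, by a blinded experimenter.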

naïve (uninjured) mice = test: Mechanical withdrawal thresholds in naïve mice; type: in vivo; conditions: 5 mg/kg s.c.
In short: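 Uninjured mice were habituated for 1 h in Plexiglas cylinders and tested 30 min after s.c. dosing. Hindpaw mechanical thresholds were found with von Frey filaments by the up-down method. The experimenter was blind to treatment, and animals were randomly assigned to compound or vehicle.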

human α2AAR [7] = molecular target: T1, human α2AAR; test: Internalization assay with rGFP-CAAX and rGFP-FYVE biosensors; type: cell-based; conditions: for receptor internalization: both biosensors
human α2BAR = molecular target: T2, human α2BAR (Homo sapiens, UniProt P18089); test: Radioligand binding, human α2BAR; conditions: read-out: Kd of radioligand; saturation, HEK293T membranes
T2 sequence (P18089 1-450): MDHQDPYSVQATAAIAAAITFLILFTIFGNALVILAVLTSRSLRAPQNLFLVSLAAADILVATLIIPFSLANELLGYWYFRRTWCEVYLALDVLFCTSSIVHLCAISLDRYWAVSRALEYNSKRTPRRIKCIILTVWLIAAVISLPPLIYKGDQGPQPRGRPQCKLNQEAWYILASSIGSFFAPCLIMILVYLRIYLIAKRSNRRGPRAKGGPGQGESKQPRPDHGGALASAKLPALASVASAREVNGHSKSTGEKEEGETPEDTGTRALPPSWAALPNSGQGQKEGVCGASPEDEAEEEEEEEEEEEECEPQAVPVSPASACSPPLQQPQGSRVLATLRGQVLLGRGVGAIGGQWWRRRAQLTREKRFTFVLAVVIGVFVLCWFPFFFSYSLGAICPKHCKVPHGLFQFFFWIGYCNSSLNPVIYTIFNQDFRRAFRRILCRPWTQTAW

human α2AAR [8] = molecular target: T1, human α2AAR; test: Radioligand binding, human α2AAR; conditions: read-out: Kd of radioligand; saturation, HEK293T membranes
murine α2AAR = molecular target: T3, murine α2AAR (Mus musculus, UniProt Q01338); test: Radioligand binding, murine α2AAR; conditions: read-out: Kd of radioligand; saturation, HEK293T membranes
T3 sequence (Q01338 1-465): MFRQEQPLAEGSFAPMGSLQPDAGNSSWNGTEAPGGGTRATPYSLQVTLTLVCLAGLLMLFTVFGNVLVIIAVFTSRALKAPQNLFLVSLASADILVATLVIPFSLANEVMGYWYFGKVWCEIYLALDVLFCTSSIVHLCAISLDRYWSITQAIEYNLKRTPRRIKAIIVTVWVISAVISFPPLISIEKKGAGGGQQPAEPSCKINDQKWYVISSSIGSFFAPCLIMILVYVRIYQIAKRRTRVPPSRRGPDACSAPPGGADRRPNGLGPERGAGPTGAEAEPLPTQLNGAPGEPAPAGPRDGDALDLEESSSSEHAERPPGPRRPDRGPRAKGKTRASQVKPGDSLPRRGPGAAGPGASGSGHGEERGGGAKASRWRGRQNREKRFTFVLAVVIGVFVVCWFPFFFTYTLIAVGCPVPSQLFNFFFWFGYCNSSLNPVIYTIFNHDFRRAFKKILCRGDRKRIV

human α2C = molecular target: T4, human α2C (Homo sapiens, UniProt P18825); test: Radioligand binding, α2C; conditions: read-out: Kd of radioligand; saturation, HEK293T membranes
T4 sequence (P18825 1-462): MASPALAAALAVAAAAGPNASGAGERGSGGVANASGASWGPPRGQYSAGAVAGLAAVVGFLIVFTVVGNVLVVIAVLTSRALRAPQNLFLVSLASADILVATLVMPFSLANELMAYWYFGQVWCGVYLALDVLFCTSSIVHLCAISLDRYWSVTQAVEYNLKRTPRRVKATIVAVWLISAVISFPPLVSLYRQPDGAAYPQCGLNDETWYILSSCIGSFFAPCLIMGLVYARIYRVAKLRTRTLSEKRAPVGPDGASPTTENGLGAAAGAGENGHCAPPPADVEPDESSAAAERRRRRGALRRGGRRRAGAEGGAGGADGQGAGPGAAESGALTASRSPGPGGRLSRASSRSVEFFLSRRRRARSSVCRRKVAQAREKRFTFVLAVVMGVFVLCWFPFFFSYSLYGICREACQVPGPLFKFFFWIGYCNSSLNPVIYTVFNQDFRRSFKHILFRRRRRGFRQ

[9] = system: α2AAR D128^3.32 mutant receptors; type: cell-based, human
[10] = molecular target: α2AAR D128^3.32 mutant receptors (Homo sapiens, UniProt P08913, D128A); type: cell-based; conditions: D128^3.32A versus wild type
mice [11] = test: Constipation assay; conditions: i.p.; morphine 10 mg/kg, dexmedetomidine 30 μg/kg, ‘9087 5 mg/kg; versus vehicle

Chain of α2AAR D128^3.32 mutant receptors (Homo sapiens, UniProt P08913, D128A) (P08913 whole entry D128A): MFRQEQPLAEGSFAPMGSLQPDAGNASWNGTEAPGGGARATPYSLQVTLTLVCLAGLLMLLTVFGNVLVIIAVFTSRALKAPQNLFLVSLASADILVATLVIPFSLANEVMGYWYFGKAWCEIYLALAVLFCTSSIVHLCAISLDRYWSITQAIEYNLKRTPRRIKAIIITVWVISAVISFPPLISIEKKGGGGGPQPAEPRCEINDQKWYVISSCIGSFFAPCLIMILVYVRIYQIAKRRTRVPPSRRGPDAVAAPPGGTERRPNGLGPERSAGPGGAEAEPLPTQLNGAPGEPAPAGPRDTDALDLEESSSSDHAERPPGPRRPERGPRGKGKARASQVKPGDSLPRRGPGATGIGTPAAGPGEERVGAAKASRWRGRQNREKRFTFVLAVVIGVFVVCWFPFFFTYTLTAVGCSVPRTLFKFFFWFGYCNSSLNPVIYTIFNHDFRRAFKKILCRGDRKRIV

Structure (SMILES): Clc1ccc2cccc(Nc3ccncc3)c2c1 [PS75]
- G protein and β-arrestin subtype signaling profile (human α2AAR [1]): preferentially activated Gi, Go, and Gz (Gi/o/z) signaling; also recorded: retained the preferential signaling through the Gi/o versus other G protein families and β-arrestins
- oral bioavailability (Pharmacokinetics in mice): fully bio-available
- metabolic stability [2]: remain largely unmodified
- withdrawal latencies (mice [3]): increased withdrawal latencies
- increased potency compared with ‘9087 (human α2AAR [4]; Gi activation): 11 fold
- Emax, Gi activation (human α2AAR [4]; Gαi BRET, % of norepinephrine response): 82%
- EC50 (human α2AAR [4]; abstract): 4.8 nM
- analgesia in D79N mutant mice (α2AAR D79N mutant mice): substantially decreases the analgesia
- reduction of analgesia in D79N mutant mice (α2AAR D79N mutant mice): > 50%
- motor impairment and sedation (mice [5]): did not have an effect on the rotarod test; also recorded: do not cause sedation or motor impairment at analgesic doses
- effect of atipamezole on the agonist's effect ([6]; atipamezole 2 mg/kg i.p. 15 min before agonist): partially reversed
- effect on mechanical thresholds / allodynia ([6]; s.c.): completely reversed the mechanical hypersensitivity
- baseline mechanical withdrawal thresholds (naïve (uninjured) mice): did increase the mechanical thresholds
- receptor internalization (human α2AAR [7]): negligible receptor internalization
- disappearance of α2AARs from the plasma membrane (human α2AAR [7]; α2AAR-RlucII/rGFP-CAAX biosensor): no effect
- relocalization of the receptors in endosomes (human α2AAR [7]; α2AAR-RlucII/rGFP-FYVE biosensor): marginal effect at the highest concentrations

Structure (SMILES): COC1(C2=NCCN2)COc2ccccc2O1 (centres unmarked) [[^3H]RX82,1002]
- Kd (human α2BAR): 2.3 ± 0.52 nM
- Kd (human α2AAR [8]): 0.54 ± 0.024 nM
- Kd (murine α2AAR): 1.8 ± 0.61 nM
- Kd (human α2C): 0.58 ± 0.11 nM

Structure (SMILES): Brc1c(NC2=NCCN2)ccc2nccnc12 [brimonidine]
- G protein and β-arrestin subtype signaling profile (human α2AAR [1]): strongly activated multiple additional G proteins and β-arrestins
- receptor internalization (human α2AAR [7]): comparable responses for both biosensors

Structure (SMILES): Cc1cccc([C@H](C)c2cnc[nH]2)c1C [dexmedetomidine]
- G protein and β-arrestin subtype signaling profile (human α2AAR [1]): strongly activated multiple additional G proteins and β-arrestins
- analgesia in D79N mutant mice (α2AAR D79N mutant mice): no longer induced analgesia in the mutant mice
- analgesia in D79N mutant mice (α2AAR D79N mutant mice; listed as DEX): substantially decreases the analgesia
- motor impairment and sedation (mice [5]): complete sedation; also recorded: full sedation
- motor impairment and sedation (mice [5]; listed as DEX): significant impairment and complete sedation at higher doses
- Gi activation and β-arrestin recruitment on substitutions to D128^3.32 [9]: almost complete loss
- Gi EC50 fold higher [10]: 170,000 fold
- receptor internalization (human α2AAR [7]): about half of this response

Structure (SMILES): CN1CC[C@]23c4c5ccc(O)c4O[C@H]2[C@@H](O)C=C[C@H]3[C@H]1C5 [morphine]
- analgesia in D79N mutant mice (α2AAR D79N mutant mice): does not affect; also recorded: not significantly altered by the mutation
- constipation, accumulated pellets over 6 hours (mice [11]): induced constipation

Structure (SMILES): NC[C@H](O)c1ccc(O)c(O)c1 [norepinephrine]
- G protein and β-arrestin subtype signaling profile (human α2AAR [1]): strongly activated multiple additional G proteins and β-arrestins
- Gi activation and β-arrestin recruitment on substitutions to D128^3.32 [9]: almost complete loss
- receptor internalization (human α2AAR [7]): comparable responses for both biosensors
